Measured values from paper PMC7233196 (ACS chemical biology, 2020).

How the values were obtained:
Test in all cases: BRET ratio titration, purified sensor
Assay type in all cases: binding
tVYN-NtΔ (NtYcgRΔ) = conditions: read-out: KD(nM)^a; 3 nM sensor; pH 7.2, 100 mM KCl, 10 mM DTT, 0.1% BSA, 28 °C; Hill fit
Method in brief: (§1)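 Coelenterazine-h substrate (60 μM in HEPES/KCl/300 mM ascorbate, pre-equilibrated ≥30 min at RT) added, 20 μL into 100 μL. Emission read at 460 and 530 nm, 28 °C, every 30 s for 10 min. BRET ratio taken at 2 min.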

tVYN-Nt (NtYcgR) = conditions: read-out: KD(nM)^a; 3 nM sensor; pH 7.2, 100 mM KCl, 10 mM DTT, 0.1% BSA, 28 °C; Hill fit
Method in brief: as §1

VYN-Ec (EcYcgR) = target: T1, VYN-Ec (EcYcgR) (Escherichia coli, UniProt P76010)
T1 sequence (P76010 1-244): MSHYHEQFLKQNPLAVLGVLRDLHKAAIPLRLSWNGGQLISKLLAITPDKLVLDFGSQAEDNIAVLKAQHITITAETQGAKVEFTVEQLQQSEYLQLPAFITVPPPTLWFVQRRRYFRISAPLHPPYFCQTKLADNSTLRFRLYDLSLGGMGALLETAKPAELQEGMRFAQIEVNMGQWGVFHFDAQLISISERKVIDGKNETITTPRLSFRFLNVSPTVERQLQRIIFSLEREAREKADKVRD
Method in brief: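 Coelenterazine-h prepared at 60 μM in HEPES/KCl/300 mM ascorbate (≥30 min RT), then added. Emission at 460 and 530 nm read at 30 s intervals for 10 min, 28 °C; BRET ratio taken 2 min post-substrate.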

Vcp229-Nt (NtYcgR) = conditions: read-out: KD(nM)^a; 3 nM sensor; pH 7.2, 100 mM KCl, 10 mM DTT, 0.1% BSA, 28 °C; Hill fit
Method in brief: as §1

tVYN-Tb (TbYcgR) = conditions: read-out: KD(nM)^a; 3 nM sensor; pH 7.2, 100 mM KCl, 10 mM DTT, 0.1% BSA, 28 °C; Hill fit
Method in brief: as §1

VYN-Tb (TbYcgR) = conditions: read-out: KD(nM)^a; 3 nM sensor; pH 7.2, 100 mM KCl, 10 mM DTT, 0.1% BSA, 28 °C; Hill fit
Method in brief: as §1

Vcp157-Cp (CpYcgR) = conditions: read-out: KD(nM)^a; 3 nM sensor; pH 7.2, 100 mM KCl, 10 mM DTT, 0.1% BSA, 28 °C; Hill fit
Method in brief: as §1

Vcp173-Nt (NtYcgR) = conditions: read-out: KD(nM)^a; 3 nM sensor; pH 7.2, 100 mM KCl, 10 mM DTT, 0.1% BSA, 28 °C; Hill fit
Method in brief: as §1

VYN-Nt (NtYcgR) = conditions: read-out: KD(nM)^a; 3 nM sensor; pH 7.2, 100 mM KCl, 10 mM DTT, 0.1% BSA, 28 °C; Hill fit
Method in brief: as §1

Molecule `Nc1nc2c(ncn2[C@@H]2O[C@@H]3COP(=O)(O)O[C@H]4[C@@H](O)[C@H](n5cnc6c(=O)[nH]c(N)nc65)O[C@@H]4COP(=O)(O)O[C@H]3[C@H]2O)c(=O)[nH]1` [c-di-GMP] has a Kd (tVYN-NtΔ (NtYcgRΔ)) of 54 ± 4 nM, a Kd (tVYN-Nt (NtYcgR)) of 20 ± 1 nM and a Kd (VYN-Ec (EcYcgR)) of 0.05 ± 0.004 µM. The Kd (Vcp229-Nt (NtYcgR)) was 14 ± 1 nM, the Kd (tVYN-Tb (TbYcgR)) was 12 ± 1 nM and the Kd (VYN-Tb (TbYcgR)) was 8 ± 0.4 nM. The Kd (Vcp157-Cp (CpYcgR)) was 96 ± 6 nM, the Kd (Vcp173-Nt (NtYcgR)) was 17 ± 4 nM and the Kd (VYN-Nt (NtYcgR)) was 14 ± 4 nM.
